Data set [1] concerns MDA-MB-231. Nature of the data set: Inhibition of colony formation in human MDA-MB-231 cells at 40 nM incubated for 5 days by crystal violet staining based light microscopy. The format is functional, cell-based. The gist of the method:
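4 × 10^3 cells per well were cultured with graded concentrations for 5 days. Cells were then fixed with 20% methanol, stained with 0.5% crystal violet and photographed by light microscopy.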

Data set [2] deals with MDA-MB-231. Briefly: Induction of apoptosis in human MDA-MB-231 cells at 40 nM incubated for 48 hrs by annexin V FITC and propidium iodide staining based flow cytometry. The format is functional, cell-based. The gist of the method: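 Annexin V-FITC/PI double staining with flow-cytometric readout. MDA-MB-231, T-47D, SiHa and HeLa cells were treated with graded concentrations for 48 h. MDA-MB-231 and T-47D were grown in DMEM and SiHa in 1640 medium, each with 10% FBS and 1% penicillin/streptomycin at 37°C under 5% CO2. Early- and late-stage apoptotic fractions were scored.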

Data set [3] deals with SiHa. Nature of the data set: Antitumor activity against human SiHa cells xenografted in NOD/SCID BALB/c mouse assessed as tumor growth inhibition at 40 mg/kg, po administered for 21 days. The format is functional, organism-based.
In a further data set the test system is HeLa. Briefly: Antiproliferative activity against human HeLa cells assessed as reduction in cell viability at 40 to 80 nM incubated for 48 hrs by EdU staining based laser scanning confocal microscopy. The format is functional. The gist of the method:
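Cells, 5×10^4, were seeded in 24-well plates and treated for 48 h. They were then labeled using an EdU Apollo 488 imaging kit with Hoechst 33342 nuclear stain and imaged by laser scanning confocal microscopy. Percent EdU-positive cells = EdU-positive/Hoechst-stained × 100%.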

For data set [4], the target named is Tau-tubulin kinase 2 (Homo sapiens) (UniProt Q6IQ55). Nature of the data set: Inhibition of recombinant human TTBK2 (1 to331 residues) at 1 uM using casein as substrate incubated for 40 mins in presence of [gamma-33P]-ATP by scintillation counting method relative to control. The gist of the method: (§1)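 Tested at a single 1 uM in an outsourced commercial kinase-profiling panel, read as percent inhibition. Each value is the mean of two independent experiments.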
Sequence of Tau-tubulin kinase 2 (Homo sapiens) (Q6IQ55 whole entry, the tested form may be a part): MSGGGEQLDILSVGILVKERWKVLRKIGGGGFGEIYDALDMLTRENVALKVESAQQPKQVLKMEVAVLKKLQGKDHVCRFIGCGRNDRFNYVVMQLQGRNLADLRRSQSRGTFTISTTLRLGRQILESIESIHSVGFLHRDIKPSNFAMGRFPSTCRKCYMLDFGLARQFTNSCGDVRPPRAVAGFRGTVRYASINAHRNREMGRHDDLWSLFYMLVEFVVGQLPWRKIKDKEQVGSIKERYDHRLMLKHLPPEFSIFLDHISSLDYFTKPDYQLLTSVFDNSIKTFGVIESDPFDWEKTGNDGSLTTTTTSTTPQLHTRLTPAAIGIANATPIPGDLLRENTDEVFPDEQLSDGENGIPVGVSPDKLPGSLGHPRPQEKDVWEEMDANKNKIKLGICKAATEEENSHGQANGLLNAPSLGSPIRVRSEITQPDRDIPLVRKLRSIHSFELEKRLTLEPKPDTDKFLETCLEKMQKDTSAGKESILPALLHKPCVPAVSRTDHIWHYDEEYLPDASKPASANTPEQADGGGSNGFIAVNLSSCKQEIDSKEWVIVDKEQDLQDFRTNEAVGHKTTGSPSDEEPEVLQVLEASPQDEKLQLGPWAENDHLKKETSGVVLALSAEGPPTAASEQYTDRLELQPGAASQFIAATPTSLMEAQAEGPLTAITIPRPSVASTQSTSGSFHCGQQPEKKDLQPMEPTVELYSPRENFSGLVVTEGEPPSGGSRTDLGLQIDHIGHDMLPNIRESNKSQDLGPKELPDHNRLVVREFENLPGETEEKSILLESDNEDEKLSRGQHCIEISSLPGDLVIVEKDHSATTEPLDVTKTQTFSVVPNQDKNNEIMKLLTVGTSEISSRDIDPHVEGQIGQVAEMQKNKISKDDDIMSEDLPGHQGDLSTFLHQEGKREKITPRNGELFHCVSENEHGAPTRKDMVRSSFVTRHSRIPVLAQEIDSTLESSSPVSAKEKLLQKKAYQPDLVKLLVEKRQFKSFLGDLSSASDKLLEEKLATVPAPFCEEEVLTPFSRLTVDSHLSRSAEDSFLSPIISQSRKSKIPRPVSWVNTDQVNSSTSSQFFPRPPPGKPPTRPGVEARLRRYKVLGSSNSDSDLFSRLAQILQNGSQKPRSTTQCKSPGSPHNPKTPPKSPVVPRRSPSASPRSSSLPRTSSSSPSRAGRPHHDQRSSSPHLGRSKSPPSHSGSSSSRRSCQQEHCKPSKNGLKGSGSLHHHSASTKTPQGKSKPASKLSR

Data set [5] deals with Myosin light chain kinase, smooth muscle (Homo sapiens) (UniProt Q15746). Nature of the data set: Inhibition of recombinant human MLCK (1425 to 1771 residues) at 1 uM using KKLNRTLSFAEPG as substrate incubated for 40 mins in presence of [gamma-33P]-ATP by scintillation counting method relative to control.
Sequence of Myosin light chain kinase, smooth muscle (Homo sapiens) (Q15746 whole entry, the tested form may be a part): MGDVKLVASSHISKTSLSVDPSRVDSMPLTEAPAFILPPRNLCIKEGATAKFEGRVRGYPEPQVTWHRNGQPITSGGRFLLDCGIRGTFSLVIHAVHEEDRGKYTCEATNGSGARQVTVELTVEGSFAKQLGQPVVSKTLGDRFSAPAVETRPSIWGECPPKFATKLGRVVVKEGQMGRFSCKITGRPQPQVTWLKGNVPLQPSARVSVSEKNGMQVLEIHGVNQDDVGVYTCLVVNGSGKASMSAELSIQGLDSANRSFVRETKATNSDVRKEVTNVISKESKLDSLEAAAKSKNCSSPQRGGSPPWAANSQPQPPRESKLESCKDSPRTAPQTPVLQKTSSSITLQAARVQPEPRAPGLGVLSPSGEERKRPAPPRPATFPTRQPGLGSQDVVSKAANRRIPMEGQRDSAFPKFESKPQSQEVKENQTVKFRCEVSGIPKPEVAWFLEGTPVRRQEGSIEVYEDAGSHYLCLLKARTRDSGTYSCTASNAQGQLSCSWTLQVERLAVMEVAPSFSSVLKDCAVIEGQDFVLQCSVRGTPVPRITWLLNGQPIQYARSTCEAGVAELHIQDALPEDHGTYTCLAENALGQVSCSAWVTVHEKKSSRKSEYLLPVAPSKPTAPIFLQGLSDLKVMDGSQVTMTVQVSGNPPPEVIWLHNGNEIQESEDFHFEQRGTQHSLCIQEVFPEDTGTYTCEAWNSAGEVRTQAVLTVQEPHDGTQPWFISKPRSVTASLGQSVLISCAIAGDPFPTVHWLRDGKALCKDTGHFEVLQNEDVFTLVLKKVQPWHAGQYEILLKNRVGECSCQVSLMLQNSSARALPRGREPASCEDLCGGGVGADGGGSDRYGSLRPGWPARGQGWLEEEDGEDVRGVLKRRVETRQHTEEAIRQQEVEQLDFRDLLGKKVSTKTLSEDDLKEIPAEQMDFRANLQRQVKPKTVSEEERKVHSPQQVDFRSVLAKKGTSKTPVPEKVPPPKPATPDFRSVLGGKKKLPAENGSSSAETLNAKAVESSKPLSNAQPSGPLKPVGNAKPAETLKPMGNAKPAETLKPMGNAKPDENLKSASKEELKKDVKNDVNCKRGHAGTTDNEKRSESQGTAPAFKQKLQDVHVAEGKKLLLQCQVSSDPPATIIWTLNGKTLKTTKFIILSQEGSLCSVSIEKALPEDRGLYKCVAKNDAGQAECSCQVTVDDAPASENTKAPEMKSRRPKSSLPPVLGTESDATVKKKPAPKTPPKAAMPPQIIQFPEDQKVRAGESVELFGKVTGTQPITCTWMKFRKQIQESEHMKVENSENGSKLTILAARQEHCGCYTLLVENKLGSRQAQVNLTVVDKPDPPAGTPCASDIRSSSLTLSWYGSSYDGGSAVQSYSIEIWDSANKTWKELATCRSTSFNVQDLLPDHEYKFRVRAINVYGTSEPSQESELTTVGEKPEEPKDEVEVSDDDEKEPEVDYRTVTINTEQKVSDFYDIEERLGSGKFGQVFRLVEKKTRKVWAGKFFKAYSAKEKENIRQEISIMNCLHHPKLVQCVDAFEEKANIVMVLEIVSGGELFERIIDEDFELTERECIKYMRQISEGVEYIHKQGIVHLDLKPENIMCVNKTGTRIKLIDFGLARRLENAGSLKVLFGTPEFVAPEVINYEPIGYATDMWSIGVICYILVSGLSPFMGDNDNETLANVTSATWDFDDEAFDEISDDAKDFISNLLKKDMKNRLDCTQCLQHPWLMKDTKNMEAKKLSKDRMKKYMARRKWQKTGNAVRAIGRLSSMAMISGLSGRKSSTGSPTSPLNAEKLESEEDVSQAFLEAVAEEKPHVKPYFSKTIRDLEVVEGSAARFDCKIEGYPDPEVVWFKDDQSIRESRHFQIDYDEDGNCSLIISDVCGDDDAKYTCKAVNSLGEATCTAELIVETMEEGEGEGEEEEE
The target in data set [6] is Tyrosine-protein kinase Fes/Fps (Homo sapiens) (UniProt P07332). Nature of the data set: Inhibition of recombinant human FES (2 to end residues) at 1 uM using poly(Glu, Tyr) 4:1 as substrate incubated for 40 mins in presence of [gamma-33P]-ATP by scintillation counting method relative to control.
The target in data set [7] is Bone morphogenetic protein receptor type-1B (Homo sapiens) (UniProt O00238). Nature of the data set: Inhibition of recombinant human ALK6 (148 to end residues) at 1 uM using casein as substrate incubated for 40 mins in presence of [gamma-33P]-ATP by scintillation counting method relative to control. The gist of the method: (§2)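 Kinase panel profiling at 1 μM performed by Eurofins KinaseProfiler; percent inhibition reported as mean of two independent experiments.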
Sequence of Bone morphogenetic protein receptor type-1B (Homo sapiens) (O00238 whole entry): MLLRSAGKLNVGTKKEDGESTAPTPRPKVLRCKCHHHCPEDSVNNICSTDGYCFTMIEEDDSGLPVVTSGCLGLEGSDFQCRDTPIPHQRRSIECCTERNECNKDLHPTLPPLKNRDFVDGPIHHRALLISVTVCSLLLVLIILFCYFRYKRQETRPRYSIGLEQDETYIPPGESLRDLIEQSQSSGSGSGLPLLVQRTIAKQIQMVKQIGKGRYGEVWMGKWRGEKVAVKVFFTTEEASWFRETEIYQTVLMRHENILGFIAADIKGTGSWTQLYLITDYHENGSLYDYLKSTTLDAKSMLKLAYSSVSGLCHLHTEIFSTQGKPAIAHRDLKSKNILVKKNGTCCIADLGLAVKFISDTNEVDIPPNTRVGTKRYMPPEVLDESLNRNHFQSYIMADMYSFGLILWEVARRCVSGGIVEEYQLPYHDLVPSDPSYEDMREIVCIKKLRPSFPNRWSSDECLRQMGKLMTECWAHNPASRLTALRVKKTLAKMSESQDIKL

For data set [8], the system named is SiHa. Briefly: Antiangiogenic activity against human SiHa cells xenografted in orally dosed NOD/SCID BALB/c mouse assessed as reduction in CD31 expression measured after 21 days by hematoxylin and eosin staining based immunohistochemistry. The format is functional, organism-based. The gist of the method:
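Female NOD/SCID Balb/c mice, 6–8 weeks old, received 2×10^6 SiHa cells subcutaneously in the right flank. Once tumors reached 100 mm³, mice were randomized, 5 per group, and gavaged once daily for 21 days. Formalin-fixed, paraffin-embedded tumor sections were stained with Ki67 or CD31 antibody (1:100, 4 °C overnight), then biotin secondary and ABC-peroxidase/DAB, with hematoxylin counterstain.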
Background: A xenograft is tissue or cells of one species grown in another, often human tumour cells in immunodeficient mice.

Data set [9] deals with T1, CDK4/Cyclin D3 (Homo sapiens) (UniProt P11802+P30281). Nature of the data set: Inhibition of recombinant full length human CDK4/Cyclin D3 using Rb-fragmen as substrate at 1 uM incubated for 40 mins by [gamma-33P]-ATP based radiometric assay relative to control. The data set is classed as protein-complex assay. The essentials:
as §2

Data set [10] addresses PI3-kinase p110-alpha/p85-alpha (Homo sapiens) (UniProt P27986+P42336). Nature of the data set: Inhibition of recombinant human full length PI3K p110alpha/p85alpha at 1 uM using phosphatidylinositol 4,5-bisphosphate as substrate incubated for 40 mins in presence of [gamma-33P]-ATP by scintillation counting method relative to control. The data set is classed as protein-complex assay.

The target in data set [11] is LIM domain kinase 2 (Homo sapiens) (UniProt P53671). Briefly: Inhibition of recombinant human LIMK2 at 1 uM incubated for 40 mins in presence of [gamma-33P]-ATP by scintillation counting method relative to control.
In data set [12] the target is Phosphatidylinositol 3-kinase C2 domain-containing subunit gamma (Homo sapiens) (UniProt O75747). Nature of the data set: Inhibition of recombinant human PI3KC2gamma (468 to 1203 residues) at 1 uM using phosphatidylinositol as substrate incubated for 40 mins in presence of [gamma-33P]-ATP by scintillation counting method relative to control.
Data set [13] in a line: Toxicity in NOD/SCID BALB/c mouse xenografted with human SiHa cells assessed as effect on blood parameter by measuring PDW at 40 mg/kg, po administered once two days for 4 times by hematology analyzer. The format is organism-based. To be noted: in vivo.
Data set [14] can be described thus: Tmax in Sprague-Dawley rat at 10 mg/kg, po by HPLC-MS analysis. To be noted: in vivo. The data set is classed as ADME, organism-based.
The test system of another data set is T47D. Nature of the data set: Induction of apoptosis in human T47D cells assessed as decrease in Rb phosphorylation incubated for 48 hrs by Western blot analysis. The format is functional, cell-based. The gist of the method:
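Cancer cells were exposed to graded concentrations for 48 h, washed three times in PBS and lysed in RIPA buffer. Immunoblots were probed with anti-Rb, anti-phospho-Rb, anti-Ki67 and anti-Bcl-2, each at 1:1000. β-actin served as loading control.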
On the technique in general: In western blotting, separated proteins are transferred to a membrane and probed.

The target in data set [15] is Insulin receptor (Homo sapiens) (UniProt P06213). Briefly: Inhibition of recombinant activated human IR (1005 to 1310 residues) at 1 uM using KKKSPGEYVNIEFG as substrate incubated for 40 mins in presence of [gamma-33P]-ATP by scintillation counting method relative to control. The essentials:
as §2

Data set [16] has as its target Serine/threonine-protein kinase ULK1 (Homo sapiens) (UniProt O75385). Briefly: Inhibition of recombinant human ULK1 (1 to 314 residues) at 1 uM using casein as substrate incubated for 40 mins in presence of [gamma-33P]-ATP by scintillation counting method relative to control. The gist of the method:
as §1

Data set [17] has as its target Serine/threonine-protein kinase WNK3 (Homo sapiens) (UniProt Q9BYP7). Nature of the data set: Inhibition of recombinant human WNK3 (1 to 434 residues) at 1 uM using myelin basic protein as substrate incubated for 40 mins in presence of [gamma-33P]-ATP by scintillation counting method relative to control.
In data set [18] the target is T1, CDK4/Cyclin D3 (Homo sapiens). Nature of the data set: Inhibition of recombinant human full length CDK4/cyclinD3 at 1 uM using Rb fragment as substrate incubated for 40 mins in presence of [gamma-33P]-ATP by scintillation counting method relative to control. The data set is classed as protein-complex assay.
Data set [19] concerns the target Tyrosine-protein kinase Lyn (Homo sapiens) (UniProt P07948). Nature of the data set: Inhibition of recombinant human full length LYN at 1 uM using poly(Glu, Tyr) 4:1 as substrate incubated for 40 mins in presence of [gamma-33P]-ATP by scintillation counting method relative to control.

Calls of active or inactive are those of the source. The calls are words filed in the database; no cut-off is given here.

In general, inhibition refers to the percentage by which the read-out fell short of the control. By Tmax is commonly meant the time from dosing to the highest level.

Sequence of Insulin receptor (Homo sapiens) (P06213 28-758 limits assumed): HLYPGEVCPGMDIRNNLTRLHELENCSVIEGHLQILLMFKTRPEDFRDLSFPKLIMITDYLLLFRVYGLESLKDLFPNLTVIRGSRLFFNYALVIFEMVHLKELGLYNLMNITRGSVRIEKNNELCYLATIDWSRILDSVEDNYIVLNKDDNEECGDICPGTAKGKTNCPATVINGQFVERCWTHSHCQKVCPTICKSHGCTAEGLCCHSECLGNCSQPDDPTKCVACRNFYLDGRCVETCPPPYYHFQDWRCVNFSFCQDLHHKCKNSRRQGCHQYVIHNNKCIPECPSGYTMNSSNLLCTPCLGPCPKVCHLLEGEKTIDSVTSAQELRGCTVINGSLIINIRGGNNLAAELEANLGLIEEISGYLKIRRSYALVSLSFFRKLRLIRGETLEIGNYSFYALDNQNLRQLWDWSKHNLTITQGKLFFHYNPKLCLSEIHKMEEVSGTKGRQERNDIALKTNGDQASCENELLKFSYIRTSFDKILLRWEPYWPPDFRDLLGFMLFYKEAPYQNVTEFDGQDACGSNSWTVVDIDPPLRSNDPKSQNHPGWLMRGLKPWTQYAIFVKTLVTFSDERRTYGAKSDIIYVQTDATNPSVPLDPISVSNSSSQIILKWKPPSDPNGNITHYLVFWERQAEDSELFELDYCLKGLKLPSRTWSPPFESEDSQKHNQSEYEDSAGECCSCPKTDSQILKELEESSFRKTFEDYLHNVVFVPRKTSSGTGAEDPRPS
Sequence of Insulin receptor (Homo sapiens) (P06213 763-1382 limits assumed): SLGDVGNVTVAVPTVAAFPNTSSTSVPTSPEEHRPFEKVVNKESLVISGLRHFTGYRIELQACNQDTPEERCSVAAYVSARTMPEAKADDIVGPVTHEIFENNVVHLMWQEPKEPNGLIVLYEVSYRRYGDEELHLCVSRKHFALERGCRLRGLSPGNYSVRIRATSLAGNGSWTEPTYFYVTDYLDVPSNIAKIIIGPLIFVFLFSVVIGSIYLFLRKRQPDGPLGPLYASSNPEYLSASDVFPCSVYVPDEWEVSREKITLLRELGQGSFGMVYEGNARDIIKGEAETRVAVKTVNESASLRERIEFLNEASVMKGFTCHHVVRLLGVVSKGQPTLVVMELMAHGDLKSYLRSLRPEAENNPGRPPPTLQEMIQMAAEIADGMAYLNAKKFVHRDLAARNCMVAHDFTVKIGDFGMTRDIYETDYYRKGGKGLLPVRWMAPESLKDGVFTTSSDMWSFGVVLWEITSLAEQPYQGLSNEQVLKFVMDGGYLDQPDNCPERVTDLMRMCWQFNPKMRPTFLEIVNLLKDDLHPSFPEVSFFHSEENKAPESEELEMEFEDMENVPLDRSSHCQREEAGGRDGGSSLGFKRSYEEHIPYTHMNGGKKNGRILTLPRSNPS

On to `COc1cc2nccc(Oc3ccc(NC(=O)C4(C(=O)Nc5ccc(F)cc5)CC4)cc3)c2cc1OC` [CABOZANTINIB], for which the inhibition result with MDA-MB-231 [1] was “Active”. Moreover, in the data set with MDA-MB-231 [2], the outcome was Active. Moreover, the TGI result in the data set on SiHa [3] was “Active”.
Turning to `Cc1ccc(NC(=O)C2(C(=O)Nc3ccc(Nc4ncc(F)c(-c5cc(F)c6nc(C)n(C(C)C)c6c5)n4)cc3)CC2)cc1`, in the data set on HeLa, the inhibition result was “Active”. The inhibition in data set [4] was 0%; in data set [5], 21%; in data set [6], 89%; in data set [7], 12%; in the data set on SiHa [8], “Dose-dependent effect”; in data set [9] it was 97%. The inhibition in data set [10] was determined as 7%; in [11], 42%; in data set [12], 38%; in data set [15] it was 27%; in data set [16], 0%; in data set [17] it was 17%. The inhibition in [18] is 97%; in data set [19] it was 58%. The figures for the Activity result (in data set [13]; in the data set on T47D) were “Non-Toxic” and “Dose-dependent effect”, respectively. Besides, the time to peak (Tmax) in data set [14] is 2 h.

The values are drawn from ChEMBL document CHEMBL4406821, “Novel dual inhibitors targeting CDK4 and VEGFR2 synergistically suppressed cancer progression and angiogenesis” (Eur J Med Chem, 2019).
